Data published in ChEMBL document CHEMBL1275303, “Synthesis and antimicrobial activity of 2-substituted [4-(1,3,4-oxadiazol-2-yl methyl)] phthalazin-1(2H)-one derivatives” (2010).

Experiments:
Bacillus subtilis [1] = assay: Antimicrobial activity against Bacillus subtilis at 100 ug/mL after 24 hrs by well plate method; type: functional; conditions: read-out: IZ
Outline: (§1)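 Agar well diffusion in nutrient agar. About 1 cm³ of a 24 h broth culture was placed in sterile dishes, and molten agar at 45 °C was poured over it and set. 6 mm wells were bored and filled with compound in DMSO (100 or 50). Plates were incubated 24 h at 37 °C, and the inhibition zone was read in mm. Duplicate runs, with standard deviation; amoxicillin as reference.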

Staphylococcus aureus [2] = assay: Antimicrobial activity against Staphylococcus aureus at 100 ug/mL after 24 hrs by well plate method; type: functional; conditions: read-out: IZ; outline: as §1
Aspergillus flavus [3] = assay: Antimicrobial activity against Aspergillus flavus at 50 ug/mL after 72 hrs by well plate method; type: functional; conditions: read-out: IZ
Nannizzia gypsea [4] = assay: Antimicrobial activity against Microsporum gypseum at 50 ug/mL after 72 hrs by well plate method; type: functional; conditions: read-out: IZ
Outline: (§2)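 Antifungal well-plate assay on Sabouraud dextrose agar using a 72 h old broth culture of the fungal strain. Wells were filled with compound dissolved in DMSO (100 or 50), and the zone of inhibition around each well was measured. […] served as reference.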

Salmonella typhi [5] = assay: Antimicrobial activity against Salmonella typhi at 100 ug/mL after 24 hrs by well plate method; type: functional, Salmonella enterica subsp. enterica serovar Typhi; conditions: Salmonella enterica, read-out: IZ
Outline: (§3)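 Agar well diffusion in nutrient agar: about 1 cm³ of a 24 h broth culture placed in a sterile dish, molten agar at 45 °C poured over it and allowed to set. 6 mm holes cut with a sterile cork borer and filled with compound solution in DMSO. Incubated 24 h at 37 °C; inhibition zone diameter read in mm. Run in duplicate, standard deviation calculated.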

Bacillus subtilis [6] = assay: Antimicrobial activity against Bacillus subtilis at 50 ug/mL after 24 hrs by well plate method; type: functional; conditions: read-out: IZ; outline: as §1
[7] = test system: Chrysosporium keratinophilum; assay: Antimicrobial activity against Chrysosporium keratinophilum at 50 ug/mL after 72 hrs by well plate method; type: functional; conditions: read-out: IZ; outline: as §2
Staphylococcus aureus [8] = assay: Antimicrobial activity against Staphylococcus aureus at 50 ug/mL after 24 hrs by well plate method; type: functional; conditions: read-out: IZ; outline: as §1
Nannizzia gypsea [9] = assay: Antimicrobial activity against Microsporum gypseum at 100 ug/mL after 72 hrs by well plate method; type: functional; conditions: read-out: IZ; outline: as §2
Escherichia coli [10] = assay: Antimicrobial activity against Escherichia coli at 100 ug/mL after 24 hrs by well plate method; type: functional; conditions: read-out: IZ; outline: as §1
Salmonella typhi [11] = assay: Antimicrobial activity against Salmonella typhi at 50 ug/mL after 24 hrs by well plate method; type: functional, Salmonella enterica subsp. enterica serovar Typhi; conditions: Salmonella enterica, read-out: IZ; outline: as §3
[12] = test system: Chrysosporium keratinophilum; assay: Antimicrobial activity against Chrysosporium keratinophilum at 100 ug/mL after 72 hrs by well plate method; type: functional; conditions: read-out: IZ; outline: as §2
Aspergillus flavus [13] = assay: Antimicrobial activity against Aspergillus flavus at 100 ug/mL after 72 hrs by well plate method; type: functional; conditions: read-out: IZ
Candida albicans [14] = assay: Antimicrobial activity against Candida albicans at 100 ug/mL after 72 hrs by well plate method; type: functional; conditions: read-out: IZ; outline: as §2
Candida albicans [15] = assay: Antimicrobial activity against Candida albicans at 50 ug/mL after 72 hrs by well plate method; type: functional; conditions: read-out: IZ; outline: as §2
Escherichia coli [16] = assay: Antimicrobial activity against Escherichia coli at 50 ug/mL after 24 hrs by well plate method; type: functional; conditions: read-out: IZ; outline: as §1

Structure (SMILES) | zone of inhibition at 100 µg/mL (Bacillus subtilis [1]) [mm] | zone of inhibition at 100 µg/mL (Staphylococcus aureus [2]) [mm] | zone of inhibition at 50 µg/mL (Aspergillus flavus [3]) [mm] | zone of inhibition at 50 µg/mL (Nannizzia gypsea [4]) [mm] | zone of inhibition at 100 µg/mL (Salmonella typhi [5]) [mm] | zone of inhibition at 50 µg/mL (Bacillus subtilis [6]) [mm] | zone of inhibition at 50 µg/mL [7] [mm] | zone of inhibition at 50 µg/mL (Staphylococcus aureus [8]) [mm] | zone of inhibition at 100 µg/mL (Nannizzia gypsea [9]) [mm] | zone of inhibition at 100 µg/mL (Escherichia coli [10]) [mm] | zone of inhibition at 50 µg/mL (Salmonella typhi [11]) [mm] | zone of inhibition at 100 µg/mL [12] [mm] | zone of inhibition at 100 µg/mL (Aspergillus flavus [13]) [mm] | zone of inhibition at 100 µg/mL (Candida albicans [14]) [mm] | zone of inhibition at 50 µg/mL (Candida albicans [15]) [mm] | zone of inhibition at 50 µg/mL (Escherichia coli [16]) [mm]
O=c1c2ccccc2c(Cc2nnc(-c3ccsc3)o2)nn1Cc1cnc(Cl)s1 | 8 | 10 | 3.5 | 6.5 | 12 | 4 | 5.5 | 7 | 9.5 | 16 | 7 | 11.5 | 8.5 | 8.5 | 4.5 | 10
O=c1c2ccccc2c(Cc2nnc(C(F)(F)F)o2)nn1Cc1cnc(Cl)s1 | 5 | 7 | 1.5 | 3 | 5.5 | 3 | 2 | 4 | 5.5 | 6.5 | 3 | 5.5 | 4.5 | 3.5 | 0.5 | 3
O=c1c2ccccc2c(Cc2nnc(C3CC3)o2)nn1Cc1cnc(Cl)s1 | 5.5 | 4.5 | 3.5 | 4.5 | 7.5 | 2 | 0.5 | 2 | 7 | 11.5 | 4 | 3.5 | 6 | 5.5 | 3.5 | 9
O=c1c2ccccc2c(Cc2nnc(-c3ccc(F)cc3)o2)nn1Cc1cnc(Cl)s1 | 4.5 | 9 | 2 | 4 | 9 | 2 | 0 | 5 | 8.5 | 9 | 5 | 2.5 | 5 | 5.5 | 2.5 | 5
O=c1c2ccccc2c(Cc2nnc(-c3ccc(Cl)cc3)o2)nn1Cc1cnc(Cl)s1 | 5.5 | 10 | 2.5 | 1 | 9.5 | 3 | 2 | 7 | 4 | 9 | 5 | 4.5 | 5 | 6.5 | 3 | 5
Cc1ccccc1-c1nnc(Cc2nn(Cc3cnc(Cl)s3)c(=O)c3ccccc23)o1 | 5 | 2 | 1 | 1 | 5 | 2 | 0 | 0 | 3 | 6 | 3 | 3.5 | 2 | 3.5 | 0 | 6
O=c1c2ccccc2c(Cc2nnc(-c3ccc(Cl)nc3)o2)nn1Cc1cnc(Cl)s1 | 6 | 7 | 4 | 4 | 5 | 4 | 5.5 | 4 | 7.5 | 12 | 3 | 8.5 | 8 | 10.5 | 9.5 | 8
Cc1nnc(Cc2nn(CCN3CCOCC3)c(=O)c3ccccc23)o1 | 1 | 3.5 | 1 | 0 | 4.5 | 0 | 0 | 0 | 3.5 | 2.5 | 1.5 | 0 | 3.5 | 2.5 | 1 | 0
O=c1c2ccccc2c(Cc2nnc(C(F)(F)F)o2)nn1CCN1CCOCC1 | 5 | 0 | 2.5 | 2 | 2.5 | 2 | 2 | 0 | 4 | 3.5 | 0 | 4.5 | 5.5 | 3.5 | 0.5 | 0
O=c1c2ccccc2c(Cc2nnc(C3CC3)o2)nn1CCN1CCOCC1 | 5.5 | 1.5 | 2.5 | 3.5 | 6.5 | 3.5 | 0.5 | 0 | 6 | 5 | 2.5 | 2.5 | 5 | 4.5 | 2.5 | 1.5
